Series [1] concerns the target T1, GPR55 (Homo sapiens, UniProt Q9Y2T6). The series is described as follows: β-arrestin assessment of GPR55 activation. The note with it: for maximal inhibition of LPI response / effect of low concentrations on LPI-mediated βarr2-GFP recruitment: agonist 3 μM LPI; for maximal inhibition of LPI response / maximal inhibition of SR141716A response: normalized to agonist response; for recruitment of βarr2-GFP by compound alone: no agonist, AEA 0.1–30 μM. The format is cell-based. Put shortly:
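U2OS cells stably co-expressing HA-GPR55E and βarr2-GFP were seeded on glass coverslips, kept overnight at 37°C/5% CO2 and assayed in HBSS. Test compound (0.01–30 μM) was pre-incubated 15 min, then co-incubated 40 min RT with 3 μM LPI or 30 μM SR141716A. Fixation: 4% paraformaldehyde, 25 min. Imaging: 488 nm, 40X oil. Fluorescent pit counts were normalized to agonist response (100%), with sigmoidal fits for IC50. Three experiments in duplicate.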

Series [2] deals with T1, GPR55. The series is described as follows: GPR55 internalization assay, immunocytochemistry. The note with it: for effect on GPR55 internalization induced by ML184, ML185, ML186: 10 μM pre-incubation, agonist 5 μM of each ML compound; for effect on LPI-induced GPR55 internalization / effect on SR141716A-induced GPR55 internalization / GPR55 receptor localization, compound alone: 10 μM; for effect on LPI-induced GPR55 internalization / effect on SR141716A-induced GPR55 internalization: 15 min pre-incubation; for effect on LPI-induced GPR55 internalization: agonist 3 μM LPI; for effect on SR141716A-induced GPR55 internalization: agonist 30 μM SR141716A; for GPR55 receptor localization, compound alone: no agonist; for GPR55 receptor internalization, compound alone: 40 min, RT. The format is cell-based.

The subject of series [3] is HA-GPR55E/βarr2-GFP U2OS cells. Kind of series: LDH cytotoxicity assay. Format: cell-based. Particulars: for toxicity to the cells (released LDH): at concentrations employed in this study (10 and 30 μM).
The target of series [4] is T1, GPR55. The note with it: cited from earlier work.
For series [5], the target named is T1, GPR55. The note with it: read-out: EC50, agonist at GPR55 (βarr2-GFP distribution); previous study; ref Kapur et al. 2009; cited from earlier work.
For series [6], the target named is T1, GPR55. Particulars: read-out: agonist potency at GPR55; ref Ryberg et al., 2007; cited from earlier work.
The subject of another series is CB1. Particulars: read-out: agonist potency at CB1; ref Ryberg et al., 2007; cited from earlier work.
The next series deals with CB2. Particulars: read-out: agonist potency at CB2; ref Ryberg et al., 2007; cited from earlier work.
The subject of the next series is CB1 receptor. The note with it: ref Porter et al., 2002; cited from earlier work.
For a further series, the system named is CB2 receptor. The note with it: ref Porter et al., 2002; cited from earlier work.
Setting [7] is: 10 μM + 3 μM LPI, % of total LDH activity.
Where [8] appears, read: 10 μM + 30 μM SR141716A, % of total LDH activity.
Setting [9] is: 10 μM alone, % of total LDH activity (1% Triton X-100).
The mark [10] stands for this setting: 30 μM + 3 μM LPI, % of total LDH activity.
Setting [11] is: 30 μM + 30 μM SR141716A, % of total LDH activity.
Where [12] appears, read: 30 μM alone, % of total LDH activity (1% Triton X-100).

In general, pIC50 refers to the negative decadic logarithm of the IC50, by convention in mol/L. Low values mean a large IC50, high ones a small IC50.

pEC50, pIC50: −log10 of the molar value. Where “and” joins values, the source holds several entries; their conditions need not be identical. Identical values can stand only once. Like-named read-outs stand apart in the source and are kept apart here.

T1 sequence (Q9Y2T6 1-292 limits assumed): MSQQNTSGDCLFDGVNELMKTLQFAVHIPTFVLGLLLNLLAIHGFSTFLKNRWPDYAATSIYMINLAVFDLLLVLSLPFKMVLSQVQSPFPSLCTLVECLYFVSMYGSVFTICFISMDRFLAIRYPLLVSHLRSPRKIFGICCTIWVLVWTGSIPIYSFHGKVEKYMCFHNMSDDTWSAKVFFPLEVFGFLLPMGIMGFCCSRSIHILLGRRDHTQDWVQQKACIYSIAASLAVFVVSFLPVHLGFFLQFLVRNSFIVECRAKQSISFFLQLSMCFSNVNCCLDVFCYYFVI

Turning to `CCCCC/C=C\C/C=C\C/C=C\C/C=C\CCCC(=O)NCCO` [AEA, N-arachidonyl ethanolamine], on GPR55 [1], the negative logarithm of the IC50 (pIC50) was 5.23 and 4.92; the “maximal inhibition of LPI response” value was found to be 20%; the “recruitment of βarr2-GFP by compound alone” value was “did not result in recruitment of βarr2-GFP”. In addition, the “maximal inhibition of SR141716A response” value on GPR55 [1] (agonist 30 μM SR141716A) is recorded as 65%. Also, on GPR55 [1] (low concentrations), the “effect of low concentrations on LPI-mediated βarr2-GFP recruitment” value is listed as “enhanced the recruitment”. On GPR55 [2], the “effect on GPR55 internalization induced by ML184, ML185, ML186” value is recorded as “largely attenuated”; the “effect on LPI-induced GPR55 internalization” value is “markedly decreased receptor internalization”; the “effect on SR141716A-induced GPR55 internalization” value was “markedly decreased receptor internalization”; the “GPR55 receptor localization, compound alone” value is “membrane bound receptors”. Also, in series [3] (setting [7]), the “Cell death, %” value came to 6.12%. In [3] (setting [8]), the “Cell death, %” value came to 6.79%. The “Cell death, %” value in [3] (setting [9]) is 5.90%. Also, the “Cell death, %” value in series [3] (setting [10]) amounted to 5.86%. Further, the “Cell death, %” value in [3] (setting [11]) is reported as 8.02%. Moreover, in series [3] (setting [12]), the “Cell death, %” value is listed as 5.93%. Moreover, in series [3], the “toxicity to the cells (released LDH)” value was “neither AEA nor virodhamine are toxic”. Further, the “activation of GPR55” value on GPR55 [4] (previous findings of the laboratory, ref Kapur et al., 2009) was “did not activate GPR55”.

Turning to `CCCCCCC(C)(C)c1ccc([C@@H]2C[C@H](O)CC[C@H]2CCCO)c(O)c1` [CP55,940], on GPR55 [4] (ref Henstridge et al. 2009, Kapur et al. 2009, Pineiro et al. 2011), the “type of activity at GPR55” value was “antagonist/partial agonist”.

In the case of `Cc1cccc(N2CCN(C(=O)c3cc(S(=O)(=O)N(C)C)ccc3N3CCCC3)CC2)c1C` [ML184, 3-[4-(2,3-dimethylphenyl)piperazine-1-carbonyl]-N,N-dimethyl-4-pyrrolidin-1-ylbenzenesulfonamide], the “GPR55 receptor internalization, compound alone” value (“GPR55 receptor internalization” below) on GPR55 [2] (5 μM) is given as “resulted in receptor internalization”.

For `COc1ccc(-c2csc(NC(=O)CSc3nnc4c(C)cc5ccccc5n34)n2)cc1` [ML185, N-[4-(4-methoxyphenyl)-1,3-thiazol-2-yl]-2-[(4-methyl-[1,2,4]triazolo[4,3-a]quinolin-1-yl)sulfanyl]acetamide], the “GPR55 receptor internalization” value at GPR55 [2] (5 μM) is “resulted in receptor internalization”.

For the molecule `COc1ccc(S(=O)(=O)N2CCOCC2)cc1NC(=O)c1cc2c(s1)CCCC2` [ML186, N-(2-methoxy-5-morpholin-4-ylsulfonylphenyl)-4,5,6,7-tetrahydro-1-benzothiophene-2-carboxamide], the “GPR55 receptor internalization” value on GPR55 [2] (5 μM) is listed as “resulted in receptor internalization”.

For the molecule `Cc1c(C(=O)NN2CCCCC2)nn(-c2ccc(Cl)cc2Cl)c1-c1ccc(Cl)cc1` [SR141716A, N-(piperidin-1-yl)-5-(4-chlorophenyl)-1-(2,4-dichlorophenyl)-4-methyl-1H-pyrazole-3-carboxamide], the “GPR55 receptor internalization” value on GPR55 [2] (30 μM) is “loss of membrane staining and the appearance of cytosolic fluorescent aggregates corresponding to internalized receptors”. Also, the “Cell death, %” value in series [3] (setting [12]) amounted to 7.12%. For the same molecule, on GPR55 [5], the pEC50 was 5.41.

For `CCCCC/C=C\C/C=C\C/C=C\C/C=C\CCCC(=O)OCCN` [virodhamine, O-arachidonoyl ethanolamine], the “maximal inhibition of LPI response” value at GPR55 [1] is 46%. Moreover, at GPR55 [1] (agonist 30 μM SR141716A), the “maximal inhibition of SR141716A response” value was 68%. Moreover, on GPR55 [1], the “recruitment of βarr2-GFP by compound alone” value was “weak recruitment of βarr2-GFP”. For the same molecule, on GPR55 [1] (low concentrations), the “effect of low concentrations on LPI-mediated βarr2-GFP recruitment” value is recorded as “enhanced the recruitment”. Moreover, the “effect of low concentrations on SR141716A-mediated βarr2-GFP recruitment” value at GPR55 [1] (low concentrations, agonist 30 μM SR141716A) is “enhanced the recruitment”. Moreover, the “effect on GPR55 internalization induced by ML184, ML185, ML186” value on GPR55 [2] is reported as “largely attenuated”. In addition, on GPR55 [2], the “effect on LPI-induced GPR55 internalization” value is on record as “strikingly decreased receptor internalization”. Besides, at GPR55 [2], the “effect on SR141716A-induced GPR55 internalization” value was “strikingly decreased receptor internalization”. The “GPR55 receptor localization, compound alone” value at GPR55 [2] is given as “receptors were localized to the membrane”. Moreover, the “Cell death, %” value in series [3] (setting [7]) came to 6.94%; in series [3] (setting [8]), 6.44%; in [3] (setting [9]), 7.27%; in [3] (setting [10]), 8.73%; in series [3] (setting [11]) it was 6.93%; in series [3] (setting [12]), 8.08%. Besides, the “toxicity to the cells (released LDH)” value in [3] is “neither AEA nor virodhamine are toxic”. Also, the pEC50 is 7.92 at GPR55 [6], 5.54 in the series on CB1 and 6.42 in the series with CB2. In addition, in the series on CB1 receptor, the “type of activity at the CB1 receptor” value is reported as “partial agonist/antagonist”. Further, the “type of activity at the CB2 receptor” value with CB2 receptor is “full agonist”.

With lysophosphatidylinositol [LPI], the “GPR55 receptor internalization” value at GPR55 [2] (3 μM) was “loss of membrane staining and the appearance of cytosolic fluorescent aggregates corresponding to internalized receptors”. In addition, the “Cell death, %” value in [3] (3 μM alone, % of total LDH activity (1% Triton X-100)) was determined as 7.08%. Also, the pEC50 on GPR55 [5] is 5.92.

The values above are taken from PMC3669693 (Journal of neuroimmune pharmacology : the official journal …, 2012).
